Screens from PubChem BioAssay.
Apaf1 activ: activators of human Apaf-1 apoptosome, primary screen, biochemical, DEVD-Rh110 fluorescence, uHTS | Apoptotic protease-activating factor 1 (Homo sapiens), O14727 | Apaf-1 apoptosome caspase-3 activation; hits give low values | activity change, negative = activation, % at 20 µM | hit rate 0.31% among 330,000 | AID 489031, 2010;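 active means activity change at or below -40% at 20 µM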
Target sequence (O14727 whole entry, looked up): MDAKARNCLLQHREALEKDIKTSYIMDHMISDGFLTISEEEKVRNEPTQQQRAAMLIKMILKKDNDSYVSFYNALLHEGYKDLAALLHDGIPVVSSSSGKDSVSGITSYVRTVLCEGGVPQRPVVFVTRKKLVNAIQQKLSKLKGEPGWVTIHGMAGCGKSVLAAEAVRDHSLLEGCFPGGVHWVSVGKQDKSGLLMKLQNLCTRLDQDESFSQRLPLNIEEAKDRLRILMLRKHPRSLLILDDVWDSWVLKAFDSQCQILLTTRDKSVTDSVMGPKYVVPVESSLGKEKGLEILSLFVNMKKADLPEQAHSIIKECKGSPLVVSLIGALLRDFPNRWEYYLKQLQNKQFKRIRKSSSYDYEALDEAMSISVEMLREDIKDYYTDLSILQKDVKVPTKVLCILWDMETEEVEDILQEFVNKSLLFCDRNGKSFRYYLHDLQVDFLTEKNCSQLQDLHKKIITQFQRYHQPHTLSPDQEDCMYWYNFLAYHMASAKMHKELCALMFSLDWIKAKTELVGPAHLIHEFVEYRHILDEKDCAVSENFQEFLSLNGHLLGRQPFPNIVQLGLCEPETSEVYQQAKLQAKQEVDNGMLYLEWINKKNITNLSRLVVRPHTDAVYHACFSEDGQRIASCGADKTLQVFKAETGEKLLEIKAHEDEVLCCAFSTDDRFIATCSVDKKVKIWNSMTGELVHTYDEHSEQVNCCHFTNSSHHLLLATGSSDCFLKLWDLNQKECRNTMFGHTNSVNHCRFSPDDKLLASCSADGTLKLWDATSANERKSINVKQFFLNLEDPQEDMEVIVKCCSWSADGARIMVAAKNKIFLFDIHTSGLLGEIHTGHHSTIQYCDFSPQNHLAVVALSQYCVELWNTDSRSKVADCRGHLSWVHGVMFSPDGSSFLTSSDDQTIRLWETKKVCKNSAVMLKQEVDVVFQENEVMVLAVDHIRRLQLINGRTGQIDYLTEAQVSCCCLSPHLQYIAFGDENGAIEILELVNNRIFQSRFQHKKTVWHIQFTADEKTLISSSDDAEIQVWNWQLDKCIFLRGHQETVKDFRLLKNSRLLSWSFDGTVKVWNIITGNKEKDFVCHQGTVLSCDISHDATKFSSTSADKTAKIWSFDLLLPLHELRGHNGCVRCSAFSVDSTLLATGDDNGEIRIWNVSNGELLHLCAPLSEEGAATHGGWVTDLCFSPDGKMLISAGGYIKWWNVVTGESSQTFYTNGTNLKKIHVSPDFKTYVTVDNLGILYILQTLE
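Schedule: 30 min preincubation, 50 min reaction, room temperature / System: biochemical Apaf-1 apoptosome reconstitution / Medium: 20 mM HEPES pH 7.5 with CHAPS, BSA / Evaluation: Caspase-3 cleavage activity downstream of Apaf-1 activation / Detection: Caspase-3-released Rh110 fluorescence, 540 nm emission, 480 nm excitation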
Rh110 act interf: Rh110 fluorescence interference by putative Apaf-1 activators, confirmation, artefact control for Apaf-1 activator project, biochemical, 20 µM | fluorescence interference (activity change), % at 20 µM, hits read low | shares compounds with Apaf1 activ | quenched caspase reaction, Ex480/Em540 | 980 tested, under 10 active;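 active means mean activity change at or below -40% when tested at 20 µM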
Apaf-1 act conf2: Apaf-1 activators, single-dose retest, confirmation, biochemical, fluorescence, DEVD-Rh110, 20 µM | shares compounds with Apaf1 activ | reconstituted apoptosome caspase-3 activity; hits give low values | activity change, negative = activation, % at 20 µM | hit rate 5% among 980;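 active means mean activity change at or below -40%, meaning activation of 40% or more, at 20 µM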
Fluor interf act: fluorescence interference of Apaf-1 activator hits, dose response, artefact control for Apaf-1 activator project; shares compounds with Apaf1 activ; fluorescence interference counterscreen, Apaf-1 activator assay; EC50, µM; 55 tested, under 10 active; call rule not given here
An asterisk follows results filed as active; nt = no result given. Only a sample is shown.

SMILES	Apaf1 activ	Rh110 act interf	Apaf-1 act conf2	others
CCOC(=O)C1=NNC2C(=O)N(C3CCCCC3)C(=O)C12 (stereo not drawn)	-79*	-6	7
Cc1cccc(C)c1NC(=O)CN1CCN(CCCC(c2ccc(F)cc2)c2ccc(F)cc2)CC1	51	nt	nt
CCc1ccc(N=C2NC(=O)/C(=C/c3cc(Br)c(OCC(=O)O)c(OC)c3)S2)cc1	-99*	6	-67*	Fluor interf act=>100
C/C(=N\NC(=O)Cn1ccc(C(F)(F)F)n1)c1ccc2c(c1)OCO2	-134*	1	0
O=C1c2ccccc2C(=O)C1c1ccc2ccccc2n1	-334*	6	5
COC(=O)C1=C(C)N(Cc2ccccc2)C(=NCCc2ccccn2)N[C@H]1c1cccc(C(F)(F)F)c1	48	nt	nt
O=C(NC1(O)C(=O)c2ccccc2C1=O)c1c(Cl)cccc1Cl	96	nt	nt
COc1ccc(/C=C2\SC(=S)N(CCC(=O)Nc3ccc(C(=O)O)cc3)C2=O)cc1OC	-364*	4	-133*	Fluor interf act=>100
CCCCCCc1cc2cc(-c3nnc(-c4ccccc4OC)o3)c(=O)oc2cc1O	62	nt	nt
Cc1[nH]n(-c2ccccc2)c(=O)c1/C=N/NC(=O)c1ccc(O)cc1O	73	nt	nt
C=C(C)C(=O)Nc1cccc(C2=NOC3(C2)C[C@@H](C(N)=O)N(C(=O)c2cc([N+](=O)[O-])cc([N+](=O)[O-])c2C)C3)c1 (stereo partly drawn)	-107*	-3	-128*	Fluor interf act=>100
Cc1cccc(C)c1OCc1cc(C(=O)NCC2CCCCC2)no1	-57*	2	13
Cc1cccc(CNc2ncnc3ccc(-c4ccc5c(c4)OCCO5)cc23)c1	42	nt	nt
COc1ccc(CCNC(=O)COC(=O)c2cccs2)cc1OC	-163*	19	16
COc1ccc(CNC(=O)c2c(N)n(CCCN3CCOCC3)c3nc4ccccc4nc23)cc1	87	nt	nt
COc1cc(NC(C)CCCN)c2ncccc2c1Oc1ccccc1 (stereo not drawn)	70	nt	nt
C#CCOCCOCCOCCNc1nc(N2CCN(C(=O)CCCCCCCCCCNC(=O)Cn3cc(C[C@@H](C)O)nn3)CC2)nc(N2CCN(C(=O)CCCCCCCCCCNC(=O)[C@@H](CCC(=O)O)n3cc(CCCCCN)nn3)CC2)n1	52	nt	nt
CC(C)(C)C(=O)[C@@H]1[C@@H]2C(=O)N(C3CCCCC3)C(=O)[C@@H]2[C@H]2c3ccccc3C=CN12	64	nt	nt
Cc1ccc(CNC(=O)CN(C)S(=O)(=O)c2cnc[nH]2)cc1	-237*	1	10
Cc1ccc(C)c2[nH]c(=O)c(C(c3nnnn3Cc3ccco3)N3CCc4ccccc4C3)cc12 (stereo not drawn)	71	nt	nt
COc1ccc(/C=N/Nc2cc(N(C)C)nc(N(C)C)n2)cc1	97	nt	nt
CCCC(=O)OC1CC(C)N(C(=O)c2ccccc2)c2ccc(C)cc21 (stereo not drawn)	-67*	7	17
Cc1ccc(-c2nnc(CSc3nnc(COc4cccc5ccccc45)n3-c3ccccc3)o2)cc1	44	nt	nt
CC[C@@H](C)[C@@H]1CN([C@@H](CN2CCC[C@H]2CN2C(N)=NC[C@@H]2Cc2ccccc2)C(C)C)C(=N)N1CCCC1CCCC1	63	nt	nt
CC1(C)Cc2c(sc(NC(=O)COc3cccc4ccccc34)c2C#N)C(C)(C)N1	46	nt	nt
SMILES	Apaf1 activ	Rh110 act interf	Apaf-1 act conf2	others
O=C1Nc2ccc(S(=O)(=O)NCc3ccco3)c3cccc1c23	49	nt	nt
CC1(C)CC(=O)C(C=Nc2ccc(O)c(N=CC3=C(O)CC(C)(C)CC3=O)c2)=C(O)C1	47	nt	nt
O=C(NC1(O)C(=O)c2ccccc2C1=O)c1ccccc1	94	nt	nt
Cc1ccc(-c2nc3ncccn3c2NC(=O)C2CC2)cc1	-52*	0	13
c1ccc(CC2CCN(c3nc4ccccc4n4nnnc34)CC2)cc1	58	nt	nt
CC(C)(C)C1CCC(CN2C(Nc3ccccc3)=NC[C@@H]2Cc2ccccc2)CC1 (stereo partly drawn)	75	nt	nt
O=C1C2C3C=CC(C3)C2C(=O)N1CNc1ccc(O)cc1 (stereo not drawn)	94	nt	nt
CCn1c2ccccc2c2c3ncc4cccn4c3ccc21	62	nt	nt
CCCCc1nc(C(N)=O)c2[nH]c(=O)n(-c3ccc(OCC)cc3)c2n1	-157*	0	9
NC(N)=NC(N)=Nc1cccc2ccccc12	83	nt	nt
CCOc1ccccc1N(CC(=O)Nc1ccc(S(=O)(=O)N2CCOCC2)cc1)S(=O)(=O)c1ccc(Cl)cc1	-68*	-1	10
Nc1ccc(C(=O)O)c(O)c1	-8	nt	nt
CCOC(=O)C1CCCN(C(=O)c2cc(S(=O)(=O)N3CCCCCC3)ccc2OC)C1 (stereo not drawn)	49	nt	nt
Cc1ccc(Sc2ncccc2C(=O)NCc2cc([N+](=O)[O-])ccc2O)c(C)c1	-48*	-6	12
Cc1ccc(NC(=O)c2ncn(CC(=O)N[C@H](CO)Cc3c[nH]c4ccccc34)n2)cc1C	74	nt	nt
Cc1nc(SCc2ccccc2)c2oc3ccccc3c2n1	-159*	16	13
N#CC1=C2SCN(Cc3ccccc3)CN2C(=O)CC1c1cccs1 (stereo not drawn)	78	nt	nt
Cc1ccc(NS(=O)(=O)c2ccc(NC(=O)C3CCCO3)cc2)cc1 (stereo not drawn)	-52*	6	12
COc1ccc(C(=O)O)cc1NC(=S)NC(=O)CSc1ccc(Cl)cc1	-152*	-11	15
CCN(c1ccccc1)S(=O)(=O)c1ccc(Cl)c(NC(=O)COC(=O)c2cc(O)c3ccccc3c2O)c1	48	nt	nt
COc1ccc(CC(=O)N(C)CC(=O)Nc2c(C)cccc2C)cc1S(=O)(=O)N1CCOCC1	60	nt	nt
Cc1cc(C)nc(-n2nc(C)cc2NC(=O)CN2CCc3ccccc3C2)n1	54	nt	nt
NS(=O)(=O)c1ccc2c(c1)C1C=CCC1C(C1CC=CCC1)N2 (stereo not drawn)	47	nt	nt
CCOc1cc(/C=C/c2nc3cc(C)c(C)cc3s2)ccc1OCC(=O)N1CCOCC1	45	nt	nt
N#CCCn1cc(C(CC(=O)c2ccc(Br)cc2)C(=O)O)c2ccccc21 (stereo not drawn)	-67*	10	-48*	Fluor interf act=>100
SMILES	Apaf1 activ	Rh110 act interf	Apaf-1 act conf2	others
CCOC(=O)C1CCN(C(=O)c2ccc3c(c2)NC(=O)/C(=C\c2cccc(C)c2)S3)CC1	40	nt	nt
O=S1(=O)N=C(Nc2ccc(S(=O)(=O)N3CCCCC3)cc2)c2ccccc21	-44*	-3	9
NC(N)=N/N=C/c1ccc(OCc2ccccc2)c(OCc2ccccc2)c1	61	nt	nt
O=S(=O)(Nc1cc(Sc2ncn[nH]2)c(O)c2ccccc12)c1ccccc1	94	nt	nt
COC(=O)C1=C(C)N(Cc2ccccc2)C(=NCC(C)C)N[C@H]1c1cccc(C(F)(F)F)c1	58	nt	nt
O=C(Nc1ccccc1)Oc1ccc[nH]c1=O	61	nt	nt
CSc1nc(NC(C)(C)C)nc(Oc2ccc(=O)n(C)n2)n1	-55*	6	2
CCCCCCCCCCCCCCCC[n+]1cccc(C(=O)N(CC)CC)c1	74	nt	nt
N#Cc1c(NCCCO)nc(NCc2ccccc2)c2c1CCN(Cc1ccccc1)C2	69	nt	nt
COc1ccc(C(=O)Nc2ccc3c(c2)C(=O)c2ccccc2C3=O)cc1OC	-507*	5	6	Fluor interf act=>100
CCOC(=O)c1c(C)c(C(=O)NCC2CCCO2)c(C)n1C (stereo not drawn)	-59*	-2	11
COC(=O)CCC(=O)OC1(C)C(=O)C=C2C=C(C3CC3)N(C3CCCC3)C=C2C1=O (stereo not drawn)	67	nt	nt
C=CCn1c(N)c(C(=O)Nc2ccccc2)c2nc3ccccc3nc21	67	nt	nt
CC(Oc1cccc(Cl)c1)C(=O)Nc1cc(S(=O)(=O)N2CCOCC2)ccc1N1CCCCC1 (stereo not drawn)	48	nt	nt
